High-throughput results as filed in PubChem.
Compounds with a hit are over-represented: about 4.4% of the library has one in this group of screens.
HSF1 inh = HSF1 inhibition. NIH3T3-HGL HSE-luciferase, MG132-induced, luminescence 8 h; active compounds read low. activity change, negative = inhibition, % at 7.5 µM (by protocol). hit rate 0.77% among 300,000;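 active = more than half of replicate wells show activity change below -50%, luminescence cut by over half; inconclusive = some wells, but at most half, below -50%; inactive = no replicate well below -50%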;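 note: luciferase reports HSF-1 transcriptional activity via heat shock element; 0% = median of DMSO wells and -100% = zero luminescence signal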
T cruzi repl = T. cruzi replication inhibition. T. cruzi beta-gal in NIH3T3, luminescence, 90 h. inhibition, % (concentration not given with the values). hit rate 1.4% among 300,000. AID 1885;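 active = mean inhibition across valid replicates above about 55%, limit read from the data; inconclusive = mean below that limit but half or more replicates reach it; inactive = mean below it, under half of replicates reach it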;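 note: signal also drops with host cell toxicity which is not excluded here; 0% = plate median of DMSO wells and 100% = zero luminescence signal; higher percent means less beta-gal luminescence so fewer parasites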
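compound dosing = single 50 nL compound addition per well in DMSO | material = NIH/3T3 host cells with β-galactosidase reporter T. cruzi | input = 5,000 host fibroblasts per well | timing = ≥90 h infection period, 3 h prior cell attachment | read-out basis = percent inhibition of parasite-derived β-gal signal | detection = GalScreen β-gal luminescence, detergent lysis, 60 min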
Calb FLC = affects C. albicans growth with fluconazole | growth inhibition, % (no concentration beside the values) | C. albicans CaCi-2 + fluconazole, Alamar Blue growth, 48 h | hit rate 0.57% among 300,000;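 active = growth inhibition above about 58% in most replicates, limit read from the data, passing the limit was not always enough; inconclusive = exactly half the replicates above a set limit; inactive = most replicates below a set limit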;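 note: all wells also contain fluconazole at 8 µg/ml as a sub-toxic cotreatment; 0% = median of DMSO wells and 100% = median of geldanamycin control wells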
HIF act = HIF pathway transcriptional activation; U2OS HRE-luciferase reporter, luminescence; normalized: DMSO 0%, desferrioxamine 100%; activation, % at 7.5 µM (by protocol); hit rate 0.32% among 300,000;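 active = mean activation of at least 10% of the iron chelator positive control signal, with at least half of replicates also reaching 10%; inconclusive = mean and replicate majority disagree about reaching 10%; inactive = mean and most replicates under 10%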
HSF1 activator = increases HSF-1 driven luciferase reporter signal; NIH3T3-HGL HSF-1 luciferase reporter, MG132, 8 h; 100% = twice DMSO control signal; activation, % at 9 µM; hit rate 1.7% among 300,000; AID 504408;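 active = mean replicate activation of at least 50% with a set share of replicates each reaching 50%; inconclusive = only one of those two conditions met; inactive = mean below 50% and too few replicates reaching it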;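 note: 0% = median of the neutral control wells and 100% = twice that signal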
An asterisk follows results filed as active; ? = inconclusive; . = no result shown.

SMILES	HSF1 inh	T cruzi repl	Calb FLC	HIF act	HSF1 activator
ClC1=C(Cl)C(Cl)=C(Cl)C1=C/C=C/c1ccccc1	-11	63*	-2	-1	-14
O=Cc1ccc(O)c2ncccc12	?	57*	94*	0	-55
CCc1ccc(NC(=O)CSc2ccc(-c3ccccn3)nn2)cc1	4	?	11	13*	16
Cc1ccc(SCC(=O)OCC(=O)N2CCN(C(=O)c3ccco3)CC2)c(C)c1	2	-26	12	0	12
O=C(/C=C/Nc1ccc([N+](=O)[O-])cc1Br)c1cccc2ccccc12	19	18	-1	3	51*
Cc1ccc(N2Cc3ccccc3OC(C)C2=O)cc1 (stereo unspecified)	27	-2	-8	-1	55*
Cc1ccc(NC(=O)N2CCCN(C(=O)OC(C)(C)C)CC2)cc1Cl	-2	1	16	0	11
CCCCOC(=O)c1ccc(NC(=S)NC(=O)c2c(Br)c(C)nn2C)cc1	-18	-5	-4	41*	-28
Cc1ccc(NC(=S)N2CCCCCC2)cc1	-7	-12	11	2	2
COc1ccnc2c1c(=O)n(Cc1ccc(Cl)cc1)c(=O)n2C	-2	14	-3	0	-12
CCCCCCCCCCCC1=C(O)C(=O)C=C(O)C1=O	2	-12	92*	0	4
CC(Oc1ccc(Br)cc1)C(=O)NC1CCN(Cc2ccccc2)CC1 (stereo unspecified)	-6	58*	.	0	-2
C=C1CCC[C@]2(C)C[C@H]3OC(=O)C(CNC(C)CC)[C@H]3CC12 (stereo partly specified)	11	-27	-5	1	30
Cc1ccc2nc(NC(=O)CSCC(=O)OCC(=O)c3ccccc3)sc2c1	-67*	-3	-50	-2	-74
Cc1cc(OCC(=O)NNC(=O)c2cccs2)ccc1Br	-1	-9	30	0	-14
COC(=O)C(NC(=O)c1c(C)nn(C)c1Cl)c1ccccc1 (stereo unspecified)	1	7	0	609*	8
O=C(Nc1nc2ccccc2[nH]1)c1ccc(OC(F)F)cc1	39	14	2	-2	68*
Cc1cc(C)c(NC(=O)CNC(=O)COC(=O)Cc2cccs2)c(C)c1	-1	-13	1	-1	-3
O=C1CC(c2cccc([N+](=O)[O-])c2)c2c(ccc3ccccc23)N1 (stereo unspecified)	25	13	11	2	53*
Cc1ccc(-c2nc(-c3cccnc3)no2)c(C)c1	21	3	95*	3	57*
O=C(Cn1c(=O)c2cccn2c2ccccc21)Nc1cc(F)ccc1F	-57*	19	?	0	-67
O=S(=O)(c1ccc(F)cc1F)N1CCN(CCO)CC1	-2	.	.	.	-2
CCN1CCN(c2ncc(C(=O)Nc3ccccc3C(=O)OC)c3ccccc23)CC1	-30	35	-7	0	-43
COc1cccc(N2CCN(C(=O)C3CCCN(c4ncnc5c4nc4n5CCCCC4)C3)CC2)c1 (stereo unspecified)	2	12	20	0	4
Cc1ccc(N2C(=O)C3CCC(C)(C2=O)C3(C)C)cc1C (stereo unspecified)	-2	-5	0	0	11
SMILES	HSF1 inh	T cruzi repl	Calb FLC	HIF act	HSF1 activator
O=C(NNc1ccc(Cl)cc1)c1sccc1Cl	-10	29	105*	-1	16
COc1cc(CNC2CCCC2)cc(Cl)c1OCc1ccccc1F	1	58*	-35	0	0
COc1cc(/C=C/C(=O)Nc2ccc(C)cc2)cc(OC)c1OC	-1	-4	-5	0	18
Cc1sc2ncnc(NCCc3ccc(S(N)(=O)=O)cc3)c2c1C	-51*	-27	?	1	-61
Cc1noc(C)c1COc1cccc(C(=O)NC(C)(C)C)c1	-1	-2	-12	-1	18
COC(=O)Nc1ccc(S(=O)(=O)N2CCC(C(=O)N3CCCC(C)C3)CC2)cc1 (stereo unspecified)	39	-8	-10	-2	69*
O=S(=O)(Cc1cc(-c2ccc(Cl)cc2)no1)c1ccccc1	14	3	22	3	13
CCOc1cc(/C=C2\SC(=S)N(NS(=O)(=O)c3ccccc3)C2=O)ccc1O	3	-3	88*	0	8
Cc1cc(C)c(S(=O)(=O)CCC(C)C)c(=O)[nH]1	-1	-14	21	0	25
C=CCN1C(=O)NC(c2ccccc2)(C(F)(F)F)S/C1=C(\C#N)c1nnc(N2CCOCC2)n1-c1ccccc1 (stereo unspecified)	37	2	?	0	83*
COc1ccc(-c2cc(C(F)(F)F)nc(S(=O)(=O)CCC(=O)N3CCOCC3)n2)cc1	79	-43	26	0	106*
CCOc1cccc(CN(C)CC2CCCN(CCc3ccc(Cl)cc3)C2)c1O (stereo unspecified)	9	33	-16	-4	4
COc1ccc(/C=C/C(=O)N2CC(C)OC(C)C2)cc1OC (stereo unspecified)	-1	-1	1	1	4
CCc1noc(C)c1C(=O)Nc1ccc(-c2nnc3n2CCCCC3)cc1	-1	1	.	0	-7
COc1ccccc1N(C(=O)c1ccncc1)c1nc(-c2ccc([N+](=O)[O-])cc2)cs1	-2	62*	30	0	-12
COc1cccc(/C=N/Nc2ccnc(=O)[nH]2)c1O	1	-13	38	0	2
COc1cc(C(=O)NCCC(=O)N2CCC3(CC2)NCCc2[nH]cnc23)cc(OC)c1OC	-6	-2	-5	0	-3
O=C(Nc1nnc(-c2ccc3c(c2)CCCC3)o1)c1ccccc1	-19	45	88*	0	-22
Cc1c(N(C)S(=O)(=O)c2cccc(C(=O)NC(C)C)c2)c(=O)n(-c2ccccc2)n1C	23	-8	5	0	62*
Cc1ccc(-c2noc(CSc3nnc(-c4ccncc4)n3-c3ccc(C)cc3)n2)cc1	8	?	6	0	9
O=C(CCSc1nc2ccccc2s1)N/N=C/c1c(O)ccc2ccccc12	-2	46	-16	11*	-8
COc1ccccc1/C=C/C=N/n1c(-c2cc(C)[nH]n2)n[nH]c1=S	24	1	15	-1	?
CCOC(=O)N1CCN(C(=O)c2ccc(CS(=O)(=O)c3c(Cl)cccc3Cl)o2)CC1	-77*	0	0	.	-82
